# Laboratory results reported in PMC12707352 (Angewandte Chemie (International Ed. in English), 2025).
# Columns and labels:
# [1] = test system: RAW 264.7 murine macrophage‐like cells; assay: EZ-Cytox cell viability assay with RSL3 co-treatment; type: cell-based; conditions: RSL3 1 µM + DMSO, 24 h, EZ-Cytox (WST), n = 3
# Method in brief: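 RAW 264.7 murine macrophage-like cells were co-treated for 24 h with RSL3 (1 µM) plus test compound. The screen used 10 µM, and dose-response used 0.3–20 µM on a log scale. Viability was read by EZ-Cytox and normalized to DMSO. Mean ± SD, n = 3.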
# RAW 264.7 cells [2] = assay: Lipid peroxidation, flow cytometry with BODIPY 665/676; type: cell-based, murine; conditions: RSL3 1 µM, 4 h, BODIPY 665/676 flow cytometry
# Method in brief: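 RAW 264.7 cells were treated for 4 h with DMSO, RSL3 (1 µM) or test compound plus RSL3. They were then stained with BODIPY 665/676 for 0.5 h. Mean fluorescence intensity was read by flow cytometry. Mean ± SD, n = 3; one-way ANOVA.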
# HeLa cells = assay: Lipid peroxidation, fluorescence imaging with BODIPY 665/676; type: cell-based, human; conditions: RSL3 1 µM, 3 h, BODIPY 665/676 imaging
# Method in brief: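 HeLa cells were treated for 3 h with DMSO, test compound (40 µM), RSL3 (1 µM) or both. They were then stained for 0.5 h with Hoechst 33342 (2 µg/ml) and BODIPY 665/676 (5 µM). Cells were imaged by fluorescence, and BODIPY intensity was quantified relative to DMSO-treated cells. Mean ± SD, n = 21; one-way ANOVA.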
# RAW 264.7 cells [3] = conditions: read-out: EC50 (ferroptosis inhibition); in RAW 264.7 cells; cited from earlier work
# [4] = macrocyclic analog of crizotinib; cited from earlier work
structure (smiles),measurement,setting,value
"COC(=O)c1ccc([C@H]2c3[nH]c4ccccc4c3C[C@H](C(=O)OC)N2C(=O)CCl)cc1 [RSL3, RAS‐selective lethal 3]",Cell viability with RSL3 alone,[1],18%
same,"Lipid peroxide level (flow cytometry), RSL3 alone",RAW 264.7 cells [2],markedly increased lipid peroxide levels
same,"Lipid peroxide level (imaging), RSL3 alone",HeLa cells,markedly increased lipid peroxide levels
CCOC(=O)c1ccc(NC2CCCCC2)c(N)c1 [ferrostatin‐1],EC50,RAW 264.7 cells [3],40 ± 4 nM
C[C@H]1Oc2cc(cnc2N)-c2c(nn(C)c2C#N)CN(C)C(=O)c2ccc(F)cc21 [lorlatinib],Potency increase through macrocyclization,[4],~80 fold
